{"source": "ChEMBL document CHEMBL2331220", "about": "“Benzimidazole clubbed with triazolo-thiadiazoles and triazolo-thiadiazines: new anticancer agents” (2013)", "format_in_all_cases": "functional", "key": {"[1]": {"experiment": "Cytotoxicity against human EKVX cells after 48 hrs by SRB assay", "in_short": "(§1)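 NCI 60-line five-dose screen. Cells were preincubated 24 h at 37 °C under 5% CO2 and 100% humidity, and time-zero plates were TCA-fixed when compound was added. Five 10-fold concentrations (0.01–100) were tested for 48 h. Cells were fixed with cold TCA (final 10%, 60 min, 4 °C), stained with 0.4% SRB for 10 min, and read at 515 nm. GI50, TGI and LC50 came from growth-percentage formulas, with out-of-range values given as > or <.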"}, "HCC 2998": {"system": "HCC 2998", "experiment": "Cytotoxicity against human HCC2998 cells after 48 hrs by SRB assay", "settings": "HCC 2998, 48 h", "in_short": "as §1"}, "T47D": {"system": "T47D", "experiment": "Cytotoxicity against human T47D cells after 48 hrs by SRB assay", "in_short": "(§2)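 NCI 60-line five-dose screen: cells plated, held 24 h at 37 °C, 5% CO₂ before treatment, with a TCA-fixed time-zero plate. Five final concentrations (0.01–100 µM, 10-fold dilutions) for 48 h. Cells fixed with cold TCA (10% final) and stained with 0.4% SRB in 1% acetic acid. Dye dissolved in 10 mM Tris and read at 515 nm. GI₅₀, TGI and LC₅₀ taken from percent-growth curves.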"}, "NCI-H226": {"system": "NCI-H226", "experiment": "Cytotoxicity against human NCI-H226 cells after 48 hrs by SRB assay", "settings": "NCI-H226, 48 h", "in_short": "as §1"}, "UACC-257": {"system": "UACC-257", "experiment": "Cytotoxicity against human UACC257 cells after 48 hrs by SRB assay", "settings": "UACC-257, 48 h", "in_short": "as §2"}, "Hs-578T": {"system": "Hs-578T", "experiment": "Cytotoxicity against human Hs578T cells after 48 hrs by SRB assay", "in_short": "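NCI five-dose screen: cells preincubated 24 h at 37 °C, 5% CO₂, with time-zero plates TCA-fixed. Five 10-fold dilutions (0.01–100) were added and cells incubated for 48 h, then fixed in 10% TCA for 60 min at 4 °C. Staining used 0.4% SRB in 1% acetic acid, solubilised in 10 mM Tris, with A515 read. GI₅₀, TGI and LC₅₀ were derived from Tz, control and test absorbances.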"}, "[2]": {"settings": "read-out: LC50 (the source's name)"}, "[3]": {"settings": "read-out: pLC50 (the source's name) (converted)"}}, "data": [{"smiles": "O=C(CCc1nnc2sc(-c3ccc(Cl)cc3Cl)nn12)c1nc2ccccc2[nH]1", "values": [{"measurement": "GI50", "setting": "[1]; read-out: GI50", "value": 1.53, "unit": "µM"}, {"measurement": "TGI", "setting": "[1]; read-out: TGI", "value": 3.69, "unit": "µM"}, {"measurement": "GI50", "setting": "[1]; read-out: pGI50 (converted)", "value": 1.55, "unit": "µM"}, {"measurement": "TGI", "setting": "[1]; read-out: pTGI (converted)", "value": 3.72, "unit": "µM"}, {"measurement": "GI50", "setting": "HCC 2998; read-out: GI50", "value": 1.63, "unit": "µM"}, {"measurement": "CC50", "setting": "HCC 2998; [2]", "value": 6.29, "unit": "µM"}, {"measurement": "TGI", "setting": "HCC 2998; read-out: TGI", "value": 3.2, "unit": "µM"}, {"measurement": "GI50", "setting": "HCC 2998; read-out: pGI50 (converted)", "value": 1.62, "unit": "µM"}, {"measurement": "CC50", "setting": "HCC 2998; [3]", "value": 6.31, "unit": "µM"}, {"measurement": "TGI", "setting": "HCC 2998; read-out: pTGI (converted)", "value": 3.16, "unit": "µM"}, {"measurement": "GI50", "setting": "T47D; read-out: GI50", "value": 0.753, "unit": "µM"}, {"measurement": "LC50 (concentration giving 50% net cell kill)", "setting": "T47D; read-out: LC50", "value": 7.06, "unit": "µM"}, {"measurement": "TGI", "setting": "T47D; read-out: TGI", "value": 2.51, "unit": "µM"}, {"measurement": "GI50", "setting": "T47D; read-out: pGI50 (converted)", "value": 0.759, "unit": "µM"}, {"measurement": "LC50 (concentration giving 50% net cell kill)", "setting": "T47D; read-out: pLC50 (converted)", "value": 7.08, "unit": "µM"}, {"measurement": "TGI", "setting": "T47D; read-out: pTGI (converted)", "value": 2.51, "unit": "µM"}, {"measurement": "GI50", "setting": "NCI-H226; read-out: GI50", "value": 0.244, "unit": "µM"}, {"measurement": "CC50", "setting": "NCI-H226; [2]", "value": 2.59, "unit": "µM"}, {"measurement": "TGI", "setting": "NCI-H226; read-out: TGI", "value": 0.696, "unit": "µM"}, {"measurement": "GI50", "setting": "NCI-H226; read-out: pGI50 (converted)", "value": 0.245, "unit": "µM"}, {"measurement": "CC50", "setting": "NCI-H226; [3]", "value": 2.57, "unit": "µM"}, {"measurement": "TGI", "setting": "NCI-H226; read-out: pTGI (converted)", "value": 0.692, "unit": "µM"}, {"measurement": "GI50", "setting": "UACC-257; read-out: GI50", "value": 2.1, "unit": "µM"}, {"measurement": "LC50", "setting": "UACC-257; read-out: LC50", "value": 22.5, "unit": "µM"}, {"measurement": "TGI", "setting": "UACC-257; read-out: TGI", "value": 5.01, "unit": "µM"}, {"measurement": "GI50", "setting": "UACC-257; read-out: pGI50 (converted)", "value": 2.09, "unit": "µM"}, {"measurement": "LC50", "setting": "UACC-257; read-out: pLC50 (converted)", "value": 22.4, "unit": "µM"}, {"measurement": "TGI", "setting": "UACC-257; read-out: pTGI (converted)", "value": 5.01, "unit": "µM"}, {"measurement": "GI50", "setting": "Hs-578T; read-out: GI50", "value": 0.478, "unit": "µM"}, {"measurement": "CC50", "setting": "Hs-578T; [2]", "value": "> 100", "unit": "µM"}, {"measurement": "GI50", "setting": "Hs-578T; read-out: pGI50 (converted)", "value": 0.479, "unit": "µM"}, {"measurement": "CC50", "setting": "Hs-578T; [3]", "value": "> 100", "unit": "µM"}]}]}
